Measurements from ChEMBL document CHEMBL1156948, “Statistical molecular design of a focused salicylidene acylhydrazide library and multivariate QSAR of inhibition of type III secretion in the Gram-negative bacterium Yersinia” (Bioorg Med Chem, 2010).
The source made the active and inactive calls. The rule behind the calls is not given here.

Columns and labels:
[1] = tested on: Escherichia coli; assay: Antibacterial activity against Escherichia coli DH5[alpha] at 100 uM after 23 hrs by broth dilution assay; format: functional, organism-based
Outline: (§1)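 Overnight LB culture of E. coli DH5α grown at 37 °C, diluted to OD600 0.1 in LB with 2.5 mM CaCl2; compound added from DMSO stock to final 50 or 100 µM. Incubated at 37 °C with absorbance at 595 nm followed over 23 h.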

[2] = tested on: Yersinia pseudotuberculosis YPIII; assay: Inhibition of T3S in Yersinia pseudotuberculosis YPIII expressing yopE-luxAB at 1.56 uM after 3 hrs by luciferase reporter gene assay
Outline: (§2)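 Strain YPIII pIB102 (yopE-luxAB) grown overnight at room temperature in BHI with 5 mM EGTA and 20 mM MgCl2 (calcium depletion), adjusted to OD600 0.088–0.095. Compound added from DMSO at 1.56–200 µM final (eight concentrations). Shaken 1 h at room temperature, then 2 h at 37 °C. Decanal added and light emission read immediately. Triplicates, repeated at least three times.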

[3] = tested on: Yersinia pseudotuberculosis YPIII; assay: Inhibition of T3S in Yersinia pseudotuberculosis YPIII expressing yopE-luxAB at 50 uM after 3 hrs by luciferase reporter gene assay; outline: as §2
[4] = tested on: Yersinia pseudotuberculosis YPIII; assay: Inhibition of T3S in Yersinia pseudotuberculosis YPIII expressing yopE-luxAB at 12.5 uM after 3 hrs by luciferase reporter gene assay; outline: as §2
[5] = tested on: Escherichia coli; assay: Antibacterial activity against Escherichia coli DH5[alpha] at 50 uM after 23 hrs by broth dilution assay; format: functional, organism-based; outline: as §1
[6] = tested on: Yersinia pseudotuberculosis YPIII; assay: Inhibition of T3S in Yersinia pseudotuberculosis YPIII expressing yopE-luxAB at 200 uM after 3 hrs by luciferase reporter gene assay; outline: as §2
[7] = tested on: Yersinia pseudotuberculosis YPIII; assay: Inhibition of T3S in Yersinia pseudotuberculosis YPIII expressing yopE-luxAB at 6.25 uM after 3 hrs by luciferase reporter gene assay; outline: as §2
[8] = tested on: Yersinia pseudotuberculosis; assay: Antibacterial activity against Yersinia pseudotuberculosis expressing pIB102 at 50 uM after 23 hrs by broth dilution assay; format: functional, organism-based
Outline: (§3)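 Wild-type pIB102 grown overnight in LB at room temperature, diluted to OD600 = 0.1 in LB with 2.5 mM CaCl2. Compound added from DMSO stock to final 50 and 100 µM. Incubated at 37 °C with absorbance at 595 nm read over 23 h.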

[9] = tested on: Yersinia pseudotuberculosis YPIII; assay: Inhibition of T3S in Yersinia pseudotuberculosis YPIII expressing yopE-luxAB at 25 uM after 3 hrs by luciferase reporter gene assay; outline: as §2
[10] = tested on: Yersinia pseudotuberculosis; assay: Antibacterial activity against Yersinia pseudotuberculosis expressing pIB102 at 100 uM after 23 hrs by broth dilution assay; format: functional, organism-based; outline: as §3
[11] = tested on: Yersinia pseudotuberculosis YPIII; assay: Inhibition of T3S in Yersinia pseudotuberculosis YPIII expressing yopE-luxAB at 3.13 uM after 3 hrs by luciferase reporter gene assay; outline: as §2
[12] = tested on: Yersinia pseudotuberculosis YPIII; assay: Inhibition of T3S in Yersinia pseudotuberculosis YPIII expressing yopE-luxAB at 100 uM after 3 hrs by luciferase reporter gene assay; outline: as §2

Structure (SMILES) | Activity [1] | inhibition [2] [%] | inhibition [3] [%] | inhibition [4] [%] | Activity [5] | inhibition [6] [%] | inhibition [7] [%] | Activity [8] | inhibition [9] [%] | Activity [10] | inhibition [11] [%] | inhibition [12] [%]
O=C(N/N=C/c1cc(Cl)cc(Cl)c1O)c1ccccc1[N+](=O)[O-] | inactive | -4 | 61 | 4 | inactive | 92 | 8 | inactive | 18 | inactive | 16 | 88
COc1cccc(C(=O)N/N=C/c2cc(OC)cc(OC)c2O)c1 | inactive | -7 | 43 | 13 | inactive | 76 | 9 | inactive | 20 | inactive | 4 | 63
O=C(CC12CC3CC(CC(C3)C1)C2)N/N=C/c1ccc(Cl)cc1O | inactive | 0 | 32 | 19 | inactive | 29 | 18 | inactive | 25 | inactive | 7 | 26
COc1ccc(/C=N/NC(=O)CCc2ccc(O)cc2)c(O)c1 | inactive | -2 | 22 | 16 | inactive | 88 | 4 | inactive | 12 | inactive | -1 | 45
CC(C)(C)c1ccc(O)c(/C=N/NC(=O)c2ccc(Br)cc2)c1 | inactive | 4 | 39 | 29 | inactive | 37 | 19 | inactive | 34 | inactive | 0 | 34
COc1cc(Br)cc(/C=N/NC(=O)CCc2ccc(O)cc2)c1O | inactive | -10 | 23 | 11 | inactive | 52 | 9 | inactive | 18 | inactive | 3 | 36
COc1ccc(Br)c(C(=O)N/N=C/c2cc(C(C)(C)C)ccc2O)c1 | inactive | 3 | 33 | 26 | inactive | 20 | 6 | inactive | 18 | inactive | 0 | 22
COc1cc([N+](=O)[O-])cc(/C=N/NC(=O)CC#N)c1O | inactive | -4 | 39 | 24 | inactive | 43 | 14 | inactive | 27 | inactive | 4 | 39
O=C(N/N=C/c1c(O)cc(O)cc1O)c1sc2ccccc2c1Cl | inactive | 2 | 70 | 33 | inactive | 87 | 21 | inactive | 44 | inactive | 10 | 79
COc1cc(C(=O)N/N=C/c2cc(Cl)cc(Cl)c2O)cc(OC)c1OC | inactive | -10 | 27 | 14 | inactive | 40 | 8 | inactive | 18 | inactive | 13 | 29
COc1cc(/C=N/NC(=O)c2cccc(C(F)(F)F)c2)c(O)c(OC)c1 | inactive | -10 | 66 | 24 | inactive | 75 | 21 | inactive | 39 | inactive | 10 | 74
COc1ccc(Br)c(C(=O)N/N=C/c2cc([N+](=O)[O-])cc([N+](=O)[O-])c2O)c1 | inactive | -7 | 30 | 12 | inactive | 25 | 13 | inactive | 23 | inactive | 0 | 30
COc1cccc(/C=N/NC(=O)c2ccccc2[N+](=O)[O-])c1O | inactive | -5 | 32 | 12 | inactive | 94 | 14 | inactive | 19 | inactive | 19 | 68
CCN(CC)c1ccc(/C=N/NC(=O)c2cc(Cl)cc(Cl)c2)c(O)c1 | inactive | -6 | 43 | 29 | inactive | 46 | 22 | inactive | 34 | inactive | 19 | 46
O=C(N/N=C/c1cc(F)cc(Cl)c1O)c1cc(Cl)cc(Cl)c1 | inactive | -10 | 19 | 10 | inactive | 13 | 12 | inactive | 11 | inactive | 4 | 24
COc1ccc(/C=N/NC(=O)c2sc3ccccc3c2Cl)c(O)c1 | inactive | -2 | 27 | 12 | inactive | 50 | 10 | inactive | 15 | inactive | -2 | 35
O=C(N/N=C/c1cccc(F)c1O)c1cccc(C(F)(F)F)c1 | inactive | -10 | 32 | 14 | inactive | 65 | 5 | inactive | 30 | inactive | 3 | 48
N#CCC(=O)N/N=C/c1cc(Br)ccc1O | inactive | 0 | 86 | 22 | inactive | 99 | 6 | inactive | 55 | inactive | 11 | 97
O=C(N/N=C/c1ccc(Cl)cc1O)c1ccc(Br)cc1 | inactive | -6 | 27 | 26 | inactive | 10 | 14 | inactive | 29 | inactive | 11 | 22
COc1ccc(Br)c(/C=N/NC(=O)CC#N)c1O | inactive | -9 | 25 | 18 | inactive | 59 | 17 | inactive | 20 | inactive | 12 | 57
